# Measurements taken from ChEMBL document CHEMBL4689842, “EUbOPEN Chemogenomics Library wave 1” (2021).
# Tested on: Fibroblast
# Assay: Multiplex assay against human fibroblast
# Format: toxicity, cell-based
# In short: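 Phenotypes for tubulin, mitochondrial mass and membrane permeability are expressed as per cents of healthy-nucleus cells. Cells were stained live at seeding with Hoechst33342, BioTracker Green Microtubule Cytoskeleton Dye, MitoTracker Red and Annexin V Alexa Fluor 680, then imaged after compound addition on a CQ1 microscope at 37°C and 5% CO2. Machine-learning gating in CellPathfinder separated Hoechst high-intensity objects from normal cells, divided normal cells by nuclear state (healthy, pyknosed, fragmented) and divided pyknosed cells into mitotic or apoptotic.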
# [1] = 12 h, 1 µM, compound concentration 1 uM, replicate 1
# [2] = 12 h, 1 µM, compound concentration 1 uM, replicate 2
# [3] = 12 h, 10 µM, compound concentration 10 uM, replicate 1
# [4] = 12 h, 10 µM, compound concentration 10 uM, replicate 2
# [5] = 24 h, 1 µM, compound concentration 1 uM, replicate 1
# [6] = 24 h, 1 µM, compound concentration 1 uM, replicate 2
# [7] = 24 h, 10 µM, compound concentration 10 uM, replicate 1
# [8] = 24 h, 10 µM, compound concentration 10 uM, replicate 2
# [9] = 48 h, 1 µM, compound concentration 1 uM, replicate 1
# [10] = 48 h, 1 µM, compound concentration 1 uM, replicate 2
# [11] = 48 h, 10 µM, compound concentration 10 uM, replicate 1
# [12] = 48 h, 10 µM, compound concentration 10 uM, replicate 2
structure (smiles),measurement,setting,value
CCc1cccc(CC)c1NC(=O)c1nn(C)c2c1CCc1cnc(Nc3ccc(N4CCN(C)CC4)cc3OC)nc1-2,Population Apoptotic (%),[1],45%
same,Population Fragmented Nuclei (%),[1],17%
same,Population Healthy Nuclei (%),[1],47%
same,Population Hoechst High Intensity Objects (%),[1],9%
same,Population Membrane Permeable-Phenotype (%),[1],8%
same,Population Mitochondria Different-Phenotype (%),[1],72%
same,Population Mitotic Cells (%),[1],54%
same,Population Normal (%),[1],90%
same,Population Pyknosed Nuclei (%),[1],34%
same,Population Tubulin-Different-Phenotype (%),[1],75%
same,Total Cell Count,[1],142
same,Population Apoptotic (%),[2],50%
same,Population Fragmented Nuclei (%),[2],54%
same,Population Healthy Nuclei (%),[2],18%
same,Population Hoechst High Intensity Objects (%),[2],25%
same,Population Membrane Permeable-Phenotype (%),[2],0%
same,Population Mitochondria Different-Phenotype (%),[2],75%
same,Population Mitotic Cells (%),[2],50%
same,Population Normal (%),[2],74%
same,Population Pyknosed Nuclei (%),[2],27%
same,Total Cell Count,[2],59
same,Population Apoptotic (%),[3],71%
same,Population Fragmented Nuclei (%),[3],32%
same,Population Healthy Nuclei (%),[3],46%
same,Population Hoechst High Intensity Objects (%),[3],11%
same,Population Membrane Permeable-Phenotype (%),[3],2%
same,Population Mitochondria Different-Phenotype (%),[3],11%
same,Population Mitotic Cells (%),[3],28%
same,Population Normal (%),[3],88%
same,Population Pyknosed Nuclei (%),[3],20%
same,Population Tubulin-Different-Phenotype (%),[3],18%
same,Total Cell Count,[3],213
same,Population Apoptotic (%),[4],20%
same,Population Fragmented Nuclei (%),[4],51%
same,Population Healthy Nuclei (%),[4],40%
same,Population Hoechst High Intensity Objects (%),[4],21%
same,Population Membrane Permeable-Phenotype (%),[4],3%
same,Population Mitochondria Different-Phenotype (%),[4],30%
same,Population Mitotic Cells (%),[4],80%
same,Population Normal (%),[4],78%
same,Population Pyknosed Nuclei (%),[4],7%
same,Population Tubulin-Different-Phenotype (%),[4],23%
same,Total Cell Count,[4],82
same,Population Apoptotic (%),[5],80%
same,Population Fragmented Nuclei (%),[5],25%
same,Population Healthy Nuclei (%),[5],29%
same,Population Hoechst High Intensity Objects (%),[5],10%
same,Population Membrane Permeable-Phenotype (%),[5],2%
same,Population Mitochondria Different-Phenotype (%),[5],89%
same,Population Mitotic Cells (%),[5],19%
same,Population Normal (%),[5],89%
same,Population Pyknosed Nuclei (%),[5],44%
same,Population Tubulin-Different-Phenotype (%),[5],78%
same,Total Cell Count,[5],140
same,Population Apoptotic (%),[6],100%
same,Population Fragmented Nuclei (%),[6],61%
same,Population Healthy Nuclei (%),[6],11%
same,Population Hoechst High Intensity Objects (%),[6],30%
same,Population Membrane Permeable-Phenotype (%),[6],0%
same,Population Mitochondria Different-Phenotype (%),[6],100%
same,Population Mitotic Cells (%),[6],0%
same,Population Normal (%),[6],69%
same,Population Pyknosed Nuclei (%),[6],27%
same,Population Tubulin-Different-Phenotype (%),[6],100%
same,Total Cell Count,[6],63
same,Population Apoptotic (%),[7],72%
same,Population Fragmented Nuclei (%),[7],37%
same,Population Healthy Nuclei (%),[7],46%
same,Population Hoechst High Intensity Objects (%),[7],13%
same,Population Membrane Permeable-Phenotype (%),[7],4%
same,Population Mitochondria Different-Phenotype (%),[7],11%
same,Population Mitotic Cells (%),[7],27%
same,Population Normal (%),[7],86%
same,Population Pyknosed Nuclei (%),[7],16%
same,Total Cell Count,[7],262
same,Population Apoptotic (%),[8],66%
same,Population Fragmented Nuclei (%),[8],60%
same,Population Healthy Nuclei (%),[8],35%
same,Population Hoechst High Intensity Objects (%),[8],20%
same,Population Membrane Permeable-Phenotype (%),[8],6%
same,Population Mitochondria Different-Phenotype (%),[8],10%
same,Population Mitotic Cells (%),[8],33%
same,Population Normal (%),[8],80%
same,Population Pyknosed Nuclei (%),[8],3%
same,Population Tubulin-Different-Phenotype (%),[8],16%
same,Total Cell Count,[8],105
Cl.O=c1c2cccn2c2ccccc2n1CCCN1CCC(c2ccc(Cl)cc2)CC1,Population Apoptotic (%),[1],68%
same,Population Fragmented Nuclei (%),[1],21%
same,Population Healthy Nuclei (%),[1],61%
same,Population Hoechst High Intensity Objects (%),[1],12%
same,Population Membrane Permeable-Phenotype (%),[1],10%
same,Population Mitochondria Different-Phenotype (%),[1],15%
same,Population Mitotic Cells (%),[1],31%
same,Population Normal (%),[1],87%
same,Population Pyknosed Nuclei (%),[1],17%
same,Population Tubulin-Different-Phenotype (%),[1],40%
same,Total Cell Count,[1],123
same,Population Apoptotic (%),[2],60%
same,Population Fragmented Nuclei (%),[2],16%
same,Population Healthy Nuclei (%),[2],73%
same,Population Hoechst High Intensity Objects (%),[2],8%
same,Population Membrane Permeable-Phenotype (%),[2],0%
same,Population Mitochondria Different-Phenotype (%),[2],56%
same,Population Mitotic Cells (%),[2],40%
same,Population Normal (%),[2],91%
same,Population Pyknosed Nuclei (%),[2],9%
same,Population Tubulin-Different-Phenotype (%),[2],30%
same,Total Cell Count,[2],119
same,Population Apoptotic (%),[3],48%
same,Population Fragmented Nuclei (%),[3],28%
same,Population Healthy Nuclei (%),[3],42%
same,Population Hoechst High Intensity Objects (%),[3],30%
same,Population Membrane Permeable-Phenotype (%),[3],5%
same,Population Mitochondria Different-Phenotype (%),[3],52%
same,Population Mitotic Cells (%),[3],51%
same,Population Normal (%),[3],69%
same,Population Pyknosed Nuclei (%),[3],28%
same,Population Tubulin-Different-Phenotype (%),[3],84%
same,Total Cell Count,[3],175
same,Population Apoptotic (%),[4],78%
same,Population Fragmented Nuclei (%),[4],21%
same,Population Healthy Nuclei (%),[4],57%
same,Population Hoechst High Intensity Objects (%),[4],11%
same,Population Membrane Permeable-Phenotype (%),[4],74%
same,Population Mitochondria Different-Phenotype (%),[4],98%
same,Population Mitotic Cells (%),[4],21%
same,Population Normal (%),[4],89%
same,Population Pyknosed Nuclei (%),[4],21%
same,Population Tubulin-Different-Phenotype (%),[4],98%
same,Total Cell Count,[4],58
same,Population Apoptotic (%),[5],48%
same,Population Fragmented Nuclei (%),[5],28%
same,Population Healthy Nuclei (%),[5],44%
same,Population Hoechst High Intensity Objects (%),[5],11%
same,Population Membrane Permeable-Phenotype (%),[5],12%
same,Population Mitochondria Different-Phenotype (%),[5],10%
same,Population Mitotic Cells (%),[5],51%
same,Population Normal (%),[5],88%
same,Population Pyknosed Nuclei (%),[5],27%
same,Population Tubulin-Different-Phenotype (%),[5],45%
same,Total Cell Count,[5],121
same,Population Apoptotic (%),[6],25%
same,Population Fragmented Nuclei (%),[6],16%
same,Population Healthy Nuclei (%),[6],70%
same,Population Hoechst High Intensity Objects (%),[6],7%
same,Population Membrane Permeable-Phenotype (%),[6],2%
same,Population Mitochondria Different-Phenotype (%),[6],38%
same,Population Mitotic Cells (%),[6],75%
same,Population Normal (%),[6],92%
same,Population Pyknosed Nuclei (%),[6],13%
same,Population Tubulin-Different-Phenotype (%),[6],19%
same,Total Cell Count,[6],147
same,Population Apoptotic (%),[7],67%
same,Population Fragmented Nuclei (%),[7],21%
same,Population Healthy Nuclei (%),[7],49%
same,Population Hoechst High Intensity Objects (%),[7],39%
same,Population Membrane Permeable-Phenotype (%),[7],7%
same,Population Mitochondria Different-Phenotype (%),[7],40%
same,Population Mitotic Cells (%),[7],32%
same,Population Normal (%),[7],60%
same,Population Pyknosed Nuclei (%),[7],29%
same,Population Tubulin-Different-Phenotype (%),[7],63%
same,Total Cell Count,[7],193
same,Population Apoptotic (%),[8],87%
same,Population Fragmented Nuclei (%),[8],14%
same,Population Healthy Nuclei (%),[8],64%
same,Population Hoechst High Intensity Objects (%),[8],7%
same,Population Membrane Permeable-Phenotype (%),[8],72%
same,Population Mitochondria Different-Phenotype (%),[8],98%
same,Population Mitotic Cells (%),[8],12%
same,Population Normal (%),[8],92%
same,Population Pyknosed Nuclei (%),[8],20%
same,Population Tubulin-Different-Phenotype (%),[8],98%
same,Total Cell Count,[8],65
same,Population Apoptotic (%),[9],45%
same,Population Fragmented Nuclei (%),[9],43%
same,Population Healthy Nuclei (%),[9],36%
same,Population Hoechst High Intensity Objects (%),[9],14%
same,Population Membrane Permeable-Phenotype (%),[9],11%
same,Population Mitochondria Different-Phenotype (%),[9],2%
same,Population Mitotic Cells (%),[9],54%
same,Population Normal (%),[9],85%
same,Population Pyknosed Nuclei (%),[9],19%
same,Population Tubulin-Different-Phenotype (%),[9],47%
same,Total Cell Count,[9],142
same,Population Apoptotic (%),[10],66%
same,Population Fragmented Nuclei (%),[10],44%
same,Population Healthy Nuclei (%),[10],52%
same,Population Hoechst High Intensity Objects (%),[10],11%
same,Population Membrane Permeable-Phenotype (%),[10],5%
same,Population Mitochondria Different-Phenotype (%),[10],1%
same,Population Mitotic Cells (%),[10],33%
same,Population Normal (%),[10],88%
same,Population Pyknosed Nuclei (%),[10],2%
same,Population Tubulin-Different-Phenotype (%),[10],55%
same,Total Cell Count,[10],120
same,Population Apoptotic (%),[11],81%
same,Population Fragmented Nuclei (%),[11],28%
same,Population Healthy Nuclei (%),[11],50%
same,Population Hoechst High Intensity Objects (%),[11],48%
same,Population Membrane Permeable-Phenotype (%),[11],2%
same,Population Mitochondria Different-Phenotype (%),[11],46%
same,Population Mitotic Cells (%),[11],18%
same,Population Normal (%),[11],51%
same,Population Pyknosed Nuclei (%),[11],22%
same,Population Tubulin-Different-Phenotype (%),[11],78%
same,Total Cell Count,[11],193
same,Population Apoptotic (%),[12],56%
same,Population Fragmented Nuclei (%),[12],27%
same,Population Healthy Nuclei (%),[12],52%
same,Population Hoechst High Intensity Objects (%),[12],55%
same,Population Membrane Permeable-Phenotype (%),[12],3%
same,Population Mitochondria Different-Phenotype (%),[12],48%
same,Population Mitotic Cells (%),[12],44%
same,Population Normal (%),[12],44%
same,Population Pyknosed Nuclei (%),[12],19%
same,Population Tubulin-Different-Phenotype (%),[12],72%
same,Total Cell Count,[12],281
